“Also recorded” adds a separate entry of the source.
T1: activin A/ActRIIA-ECD complex binding to ALK4-ECD-Fc (Homo sapiens, UniProt P08476)
T1 sequence (P08476 311-426): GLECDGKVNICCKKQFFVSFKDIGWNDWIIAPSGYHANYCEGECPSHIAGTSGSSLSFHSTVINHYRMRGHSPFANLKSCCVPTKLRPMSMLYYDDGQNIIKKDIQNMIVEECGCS

T2: myostatin/ActRIIA-ECD complex binding with ALK4-ECD-Fc (Homo sapiens, UniProt O14793)
T2 sequence (O14793 267-375): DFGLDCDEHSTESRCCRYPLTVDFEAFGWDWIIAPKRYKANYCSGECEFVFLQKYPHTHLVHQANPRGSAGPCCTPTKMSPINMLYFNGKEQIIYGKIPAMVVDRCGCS

T3: activin A binding to ActRIIA-ECD-Fc (Homo sapiens, UniProt P08476)
T3 sequence (P08476 311-426): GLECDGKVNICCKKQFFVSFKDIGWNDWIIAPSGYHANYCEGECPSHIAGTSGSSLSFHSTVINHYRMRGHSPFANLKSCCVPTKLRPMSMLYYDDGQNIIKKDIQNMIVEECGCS

B1: inhibin A: Purified inhibin A, naturally occurring activin antagonist, positive control in ovary culture (protein, UniProt P05111 233-366; P08476 311-426, looked up)
Inhibin alpha chain: STPLMSWPWSPSALRLLQRPPEEPAAHANCHRVALNISFQELGWERWIVYPPSFIFHYCHGGCGLHIPPNLSLPVPGAPPTPAQPYSLLPGAQPCCAALPGTMRPLHVRTTSDGGYSFKYETVPNLLTQHCACI
Inhibin beta A chain: GLECDGKVNICCKKQFFVSFKDIGWNDWIIAPSGYHANYCEGECPSHIAGTSGSSLSFHSTVINHYRMRGHSPFANLKSCCVPTKLRPMSMLYYDDGQNIIKKDIQNMIVEECGCS

Columns and labels:
[1] = system: activin A-mediated ovarian cell proliferation; test: Ovary ex vivo culture and BrdU assay; format: cell-based, mouse; settings: 1 nM activin A, ovaries of 4-day-old CD1 mice, 4 days
Method in brief: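 Ovaries from 4-day-old CD1 mice were cultured on 0.4-µm membrane inserts in DMEM/F12 with 0.03% BSA for 4 days. Treatments: 1 nM activin A with DMSO, 200 µM test compound, 4 nM Fst288 or 8 nM inhibin A. Then 10 µM BrdU for 24 h. Genomic DNA (150 ng, heat-denatured) was dot-blotted, probed with anti-BrdU and HRP secondary, detected by ECL and quantified by densitometry. Three independent experiments; one-way ANOVA with Tukey test.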

ovariectomized mice = test: Kidney and liver histology and behavior of treated ovariectomized mice; format: in vivo, mouse
Method in brief: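 Ovariectomized 12-week-old CD1 mice received s.c. vehicle or 60 mg/kg test compound twice daily for 2 days (4 doses). Kidney and liver were fixed in Modified Davidson's fixative for 5 days at 4 °C, embedded in paraffin and stained with H&E.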

[2] = target: T1, activin A/ActRIIA-ECD complex binding to ALK4-ECD-Fc; test: Blitz competition binding: activin A/ActRIIA-ECD complex with ALK4-ECD-Fc; settings: 25 µM compound, complex 1.6 µM
Method in brief: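 ALK4-ECD-Fc (50 ng/mL) was immobilized on a protein A Blitz biosensor for 120 s. Activin A and ActRIIA-ECD were premixed 1:2 molar, final 1.6 µM in PBS. The sensor was dipped into this complex with solvent or test compound (0.4, 1.6, 6.25, 25 µM) for 120 s association, then 120 s dissociation in PBS. Real-time wavelength shift recorded.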

[3] = system: activin-stimulated FSH in ovariectomized mice; test: Serum FSH in ovariectomized mice; format: in vivo, mouse; settings: 15 mg/kg s.c. every 12 h, 4 doses
Method in brief: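 Ovariectomized 12-week-old CD1 mice received s.c. test compound (15, 30 or 60 mg/kg) or vehicle (TBS or DMSO) twice daily for 2 days (4 doses). Fst288 control: 200 µg/kg, 3 doses. Serum FSH was measured by ELISA (sensitivity 0.35mIU/mL, 450 nm) as % of vehicle mean. 5–7 mice per group, 10 controls; one-way ANOVA with Tukey test.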

[4] = system: myostatin signaling in the −338FSHβ-Luc LβT2 cell line; test: −338FSHβ-Luc LβT2 cell luciferase assay; format: cell-based, mouse; settings: −338FSHβ-Luc LβT2 luciferase assay
Method in brief: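 Stably transfected −338FSHβ-Luc LβT2 cells (5 × 10^4/well) were treated for 6 h at 37 °C in serum-free, phenol red-free DMEM-F12 with 1% P/S. Treatments: 0.2 nM activin A or 0.2 nM myostatin with DMSO or a test-compound dilution series. Luciferase measured in lysates. Triplicates in three experiments. IC50 from sigmoidal variable-slope fit, reported as means ± SD.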

[5] = system: activin A-stimulated FSHβ promoter activation in −338FSHβ-luc LβT2 cells; test: −338FSHβ-Luc LβT2 cell luciferase assay; format: cell-based; settings: Mus musculus, 6 h, read-out: IC50 for activin A (selectivity test)
[6] = target: T2, myostatin/ActRIIA-ECD complex binding with ALK4-ECD-Fc; test: Blitz competition binding: myostatin/ActRIIA-ECD complex with ALK4-ECD-Fc; settings: 25 µM compound
Method in brief: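 Myostatin and ActRIIA-ECD were premixed 1:2 molar, final 1.6 µM in PBS. Binding was to ALK4-ECD-Fc immobilized on a protein A Blitz biosensor (50 ng/mL, 120 s). Sensor dipped into complex with solvent or 25 µM test compound; 120 s association, 120 s dissociation in PBS. Wavelength shift recorded.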

[7] = target: T3, activin A binding to ActRIIA-ECD-Fc; test: Blitz competition binding: activin A with ActRIIA-ECD-Fc; settings: 25 µM compound, activin A 1.6 µM
Method in brief: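 Protein A biosensor (Blitz) loaded with ActRIIA-ECD-Fc, then dipped into activin A (final 1.6 µM) with solvent control or a single 25 µM test compound. Association was 120 s and dissociation 120 s in PBS. Real-time wavelength shift recorded.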

Molecule | Inhibition of exogenous activin A-mediated ovarian cell proliferation (BrdU) ([1]; 200 µM compound) | Histopathology of the kidney and liver tissue (H&E) (ovariectomized mice; 60 mg/kg s.c. twice daily, 4 doses, ovariectomized mice) | Behavior after injection (ovariectomized mice; s.c. injection, ovariectomized mice) | Adverse effects in efficacy studies (ovariectomized mice; treated mice, efficacy studies) | Antagonism of activin A/ActRIIA-ECD complex binding with ALK4-ECD-Fc [2] | Effect on serum FSH levels compared with control [3] | Selectivity, IC50 for activin A versus IC50 for myostatin [4] | IC50 [5] | Blocking of myostatin/ActRIIA complex binding with ALK4 [6] | Interference with activin A binding with ActRIIA-ECD-Fc [7] | Inhibition of exogenous activin A-mediated ovarian cell proliferation (BrdU) ([1]; 8 nM)
CC(C)(O)C#Cc1ccc(CN2CCC[C@@H](CCC(=O)N3CCOCC3)C2)s1 [NUCC-474] | only partially inhibited |  |  |  |  |  |  |  |  |  | 
CCn1c(-c2cccnc2)nc2cc(NC(=O)COC)cc(C(=O)NCc3ccccc3)c21 [NUCC-555] | completely inhibited | unchanged | normal behavior | No adverse effects | nearly complete antagonist; also recorded: completely blocked | no significant effect | ~10 fold | 5.37 ± 4.01 µM | no blocking activity | weakly interfere | 
B1 |  |  |  |  |  |  |  |  |  |  | completely inhibited
